Measurements published in ChEMBL document CHEMBL5724801, “EUbOPEN Chemogenomics Library - Multiplex” (2024).
Values joined by “and” are separate entries in the source; they are usually repeats but may differ in a detail not shown here. Identical values can stand only once.

Test system: Fibroblast
Assay: Multiplex assay against human fibroblast
Type: toxicity, cell-based
Outline: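 Cells stained live at seeding with Hoechst33342, BioTracker Green Microtubule Cytoskeleton Dye, MitoTracker Red and Annexin V Alexa Fluor 680 were imaged on a CQ1 microscope at 37°C and 5% CO2 after compound addition. Their classification by CellPathfinder machine-learning gating ran from Hoechst high-intensity objects versus normal cells, to healthy, pyknosed or fragmented nuclei among normal cells, to mitotic or apoptotic among pyknosed cells. Tubulin, mitochondrial-mass and membrane-permeability phenotypes are per cents of healthy-nucleus cells.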

[1] = 12 h, 1 µM, compound concentration 1 uM
[2] = 12 h, 10 µM, compound concentration 10 uM
[3] = 24 h, 1 µM, compound concentration 1 uM
[4] = 24 h, 10 µM, compound concentration 10 uM
[5] = 48 h, 1 µM, compound concentration 1 uM
[6] = 48 h, 10 µM, compound concentration 10 uM

CC(N)C1CCC(C(=O)Nc2ccncc2)CC1 (stereo not drawn)
Population Fragmented Nuclei (%) [1]: 12.67% and 4.31% | Population Healthy Nuclei (%) [1]: 64.25% and 88.36% | Population Hoechst High Intensity Objects (%) [1]: 0% | Population Membrane Permeable-Phenotype (%) [1]: 2.82% and 2.93% | Population Mitochondria Different-Phenotype (%) [1]: 7.75% and 8.29% | Population Mitotic Cells (%) [1]: 94.12% and 82.35% | Population Normal (%) [1]: 100% | Population Tubulin-Different-Phenotype (%) [1]: 11.27% and 12.2% | Total Cell Count [1]: 221 and 232 | Population Apoptotic (%) [2]: 19.3% and 38.89% | Population Fragmented Nuclei (%) [2]: 9.18% and 4.02% | Population Healthy Nuclei (%) [2]: 63.29% and 85.63% | Population Hoechst High Intensity Objects (%) [2]: 0% | Population Membrane Permeable-Phenotype (%) [2]: 3.05% and 0% | Population Mitochondria Different-Phenotype (%) [2]: 10.69% and 10.07% | Population Mitotic Cells (%) [2]: 80.7% and 61.11% | Population Normal (%) [2]: 100% | Population Pyknosed Nuclei (%) [2]: 27.54% and 10.34% | Population Tubulin-Different-Phenotype (%) [2]: 10.69% and 8.05% | Total Cell Count [2]: 207 and 174 | Population Apoptotic (%) [3]: 11.11% and 33.33% | Population Fragmented Nuclei (%) [3]: 6.64% and 2.82% | Population Healthy Nuclei (%) [3]: 78.42% and 89.92% | Population Hoechst High Intensity Objects (%) [3]: 0% | Population Membrane Permeable-Phenotype (%) [3]: 4.23% and 2.69% | Population Mitochondria Different-Phenotype (%) [3]: 0.53% and 5.83% | Population Mitotic Cells (%) [3]: 88.89% and 66.67% | Population Normal (%) [3]: 100% | Population Pyknosed Nuclei (%) [3]: 14.94% and 7.26% | Population Tubulin-Different-Phenotype (%) [3]: 7.41% and 11.66% | Total Cell Count [3]: 241 and 248 | Population Apoptotic (%) [4]: 18.18% and 44.44% | Population Fragmented Nuclei (%) [4]: 6.51% and 6.08% | Population Healthy Nuclei (%) [4]: 78.14% and 88.95% | Population Hoechst High Intensity Objects (%) [4]: 0% | Population Membrane Permeable-Phenotype (%) [4]: 2.38% and 0% | Population Mitochondria Different-Phenotype (%) [4]: 4.76% and 8.07% | Population Mitotic Cells (%) [4]: 81.82% and 55.56% | Population Normal (%) [4]: 100% | Population Tubulin-Different-Phenotype (%) [4]: 13.69% and 11.8% | Total Cell Count [4]: 215 and 181 | Population Apoptotic (%) [5]: 30.77% and 83.33% | Population Fragmented Nuclei (%) [5]: 11.15% and 6.02% | Population Healthy Nuclei (%) [5]: 83.85% and 91.57% | Population Hoechst High Intensity Objects (%) [5]: 0% | Population Membrane Permeable-Phenotype (%) [5]: 0.92% and 3.07% | Population Normal (%) [5]: 100% | Population Pyknosed Nuclei (%) [5]: 5% and 2.41% | Population Tubulin-Different-Phenotype (%) [5]: 3.21% and 10.09% | Total Cell Count [5]: 260 and 249 | Population Apoptotic (%) [6]: 50% and 33.33% | Population Fragmented Nuclei (%) [6]: 10.31% and 6.56% | Population Healthy Nuclei (%) [6]: 86.64% and 90.16% | Population Hoechst High Intensity Objects (%) [6]: 0% | Population Membrane Permeable-Phenotype (%) [6]: 0.44% and 0.61% | Population Mitotic Cells (%) [6]: 50% and 66.67% | Population Normal (%) [6]: 100% | Population Pyknosed Nuclei (%) [6]: 3.05% and 3.28% | Population Tubulin-Different-Phenotype (%) [6]: 3.08% and 11.52% | Total Cell Count [6]: 262 and 183

CCCn1c(=O)c2[nH]c(C3CCCC3)nc2n(CCC)c1=O [1,3-DIPROPYL-8-CYCLOPENTYLXANTHINE [DPCPX]]
Population Apoptotic (%) [1]: 38% and 30% | Population Fragmented Nuclei (%) [1]: 10% and 25% | Population Healthy Nuclei (%) [1]: 73% and 46% | Population Hoechst High Intensity Objects (%) [1]: 3% | Population Membrane Permeable-Phenotype (%) [1]: 0% and 1% | Population Mitochondria Different-Phenotype (%) [1]: 1% and 10% | Population Mitotic Cells (%) [1]: 61% and 69% | Population Normal (%) [1]: 96% | Population Pyknosed Nuclei (%) [1]: 15% and 28% | Population Tubulin-Different-Phenotype (%) [1]: 29% and 50% | Total Cell Count [1]: 175 and 156 | Population Apoptotic (%) [2]: 58% and 25% | Population Fragmented Nuclei (%) [2]: 18% and 32% | Population Healthy Nuclei (%) [2]: 65% and 47% | Population Hoechst High Intensity Objects (%) [2]: 3% and 6% | Population Membrane Permeable-Phenotype (%) [2]: 0% and 12% | Population Mitochondria Different-Phenotype (%) [2]: 10% and 3% | Population Mitotic Cells (%) [2]: 41% and 75% | Population Normal (%) [2]: 96% and 93% | Population Pyknosed Nuclei (%) [2]: 17% and 20% | Population Tubulin-Different-Phenotype (%) [2]: 47% and 59% | Total Cell Count [2]: 104 and 129 | Population Apoptotic (%) [3]: 50% and 75% | Population Fragmented Nuclei (%) [3]: 13% and 30% | Population Healthy Nuclei (%) [3]: 77% and 48% | Population Hoechst High Intensity Objects (%) [3]: 2% and 3% | Population Membrane Permeable-Phenotype (%) [3]: 0% and 4% | Population Mitochondria Different-Phenotype (%) [3]: 2% and 12% | Population Mitotic Cells (%) [3]: 50% and 24% | Population Normal (%) [3]: 97% and 96% | Population Pyknosed Nuclei (%) [3]: 9% and 21% | Population Tubulin-Different-Phenotype (%) [3]: 30% and 54% | Total Cell Count [3]: 177 and 159 | Population Fragmented Nuclei (%) [4]: 17% and 35% | Population Healthy Nuclei (%) [4]: 61% and 40% | Population Hoechst High Intensity Objects (%) [4]: 3% and 6% | Population Membrane Permeable-Phenotype (%) [4]: 6% and 8% | Population Mitochondria Different-Phenotype (%) [4]: 9% and 4% | Population Mitotic Cells (%) [4]: 36% and 79% | Population Normal (%) [4]: 96% and 93% | Population Pyknosed Nuclei (%) [4]: 22% and 24% | Population Tubulin-Different-Phenotype (%) [4]: 49% and 63% | Total Cell Count [4]: 104 and 125 | Population Apoptotic (%) [5]: 72% and 47% | Population Fragmented Nuclei (%) [5]: 16% and 39% | Population Healthy Nuclei (%) [5]: 70% and 48% | Population Hoechst High Intensity Objects (%) [5]: 2% and 7% | Population Membrane Permeable-Phenotype (%) [5]: 0% and 5% | Population Mitotic Cells (%) [5]: 27% and 52% | Population Normal (%) [5]: 97% and 92% | Population Pyknosed Nuclei (%) [5]: 12% | Population Tubulin-Different-Phenotype (%) [5]: 35% and 55% | Total Cell Count [5]: 182 and 170 | Population Apoptotic (%) [6]: 57% and 50% | Population Fragmented Nuclei (%) [6]: 24% and 43% | Population Healthy Nuclei (%) [6]: 55% and 45% | Population Hoechst High Intensity Objects (%) [6]: 3% and 2% | Population Mitochondria Different-Phenotype (%) [6]: 13% and 8% | Population Mitotic Cells (%) [6]: 42% and 50% | Population Normal (%) [6]: 96% and 97% | Population Pyknosed Nuclei (%) [6]: 20% and 10% | Population Tubulin-Different-Phenotype (%) [6]: 50% and 78% | Total Cell Count [6]: 98 and 136
